Screening data deposited in PubChem by The Scripps Research Institute Molecular Screening Center.
Sampled rows, rich in hits. Any-hit rate of the full collection: about 4.6%.
CHO parental Ca: counter-screen for OX1R antagonists: effect in parental CHO cells. inhibition, % at 5.6 µM. AID 463079. parental CHO-K1, ATP-induced calcium, Fluo-8 fluorescence. 330,000 tested, 0.63% active;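 active means inhibition above that plate's mean sample inhibition plus 3 SD, cut at about 26% in these data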;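 further: 0% = ATP-challenged DMSO wells and 100% = DMSO wells without ATP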
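Assay system: parental CHO cells; Read-out basis: percent inhibition of ATP-evoked calcium rise, normalized to controls; Benchmarks: ATP and no-ATP DMSO wells; Compound dosing: single nominal dose of 5.6 µM per compound; Signal: Fluo-8 calcium dye fluorescence; Also added: ATP as calcium-mobilizing challenge; Repeats: singlicate.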
TAAR1 antag: antagonists of human TAAR1 | CHO RD-HGA16 TAAR1, Fluo-8 calcium fluorescence, antagonist | 360,000 tested, 1.5% active | inhibition, % at 3 µM | Q96RJ0 | AID 624466;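 active means inhibition above a per-plate cutoff, the mean inhibition of test compounds on that plate plus 3 SD, cut at about 49% in these data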;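 further: 0% = DMSO plus EC80 beta-PEA response and 100% = DMSO alone without agonist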
Target sequence (Q96RJ0 whole entry, looked up): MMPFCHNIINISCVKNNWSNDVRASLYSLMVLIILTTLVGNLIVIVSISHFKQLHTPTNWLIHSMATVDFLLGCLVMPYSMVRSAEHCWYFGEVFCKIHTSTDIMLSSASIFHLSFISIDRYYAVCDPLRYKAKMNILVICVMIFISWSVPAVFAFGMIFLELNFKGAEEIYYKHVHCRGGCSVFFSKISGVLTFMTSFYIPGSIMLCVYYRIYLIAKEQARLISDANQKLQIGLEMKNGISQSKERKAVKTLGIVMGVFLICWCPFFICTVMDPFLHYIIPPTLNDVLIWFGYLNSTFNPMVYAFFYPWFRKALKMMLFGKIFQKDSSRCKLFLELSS
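Test system: CHO RD-HGA16 cells bearing hTAAR1 | Reagent: β-PEA, EC80 | Compound dosing: 3 µM, single point | Schedule: Dye loading 75 min at 37 °C, then 30 min room temperature | Signal: Calcium fluorescence with Fluo-8 | Evaluation: Percent inhibition of PEA-evoked calcium signal, max/basal emission ratio | Control set: DMSO-only wells and EC80 β-PEA-stimulated wells | Repeats: Singlicate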
OX1R antag-1: antagonists of human orexin 1 receptor | CHO/OX1R cells, Fluo-8 calcium fluorescence, orexin A | inhibition, % at 5 µM | 330,000 tested, 0.43% active | AID 434989;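 active means inhibition above its plate's threshold, mean inhibition of all tested compounds on the plate plus 3 SD, cut at about 37% in these data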;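 further: 0% = orexin A challenge wells and 100% = SB-334867-A antagonist wells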
Target sequence (O43613 whole entry, looked up): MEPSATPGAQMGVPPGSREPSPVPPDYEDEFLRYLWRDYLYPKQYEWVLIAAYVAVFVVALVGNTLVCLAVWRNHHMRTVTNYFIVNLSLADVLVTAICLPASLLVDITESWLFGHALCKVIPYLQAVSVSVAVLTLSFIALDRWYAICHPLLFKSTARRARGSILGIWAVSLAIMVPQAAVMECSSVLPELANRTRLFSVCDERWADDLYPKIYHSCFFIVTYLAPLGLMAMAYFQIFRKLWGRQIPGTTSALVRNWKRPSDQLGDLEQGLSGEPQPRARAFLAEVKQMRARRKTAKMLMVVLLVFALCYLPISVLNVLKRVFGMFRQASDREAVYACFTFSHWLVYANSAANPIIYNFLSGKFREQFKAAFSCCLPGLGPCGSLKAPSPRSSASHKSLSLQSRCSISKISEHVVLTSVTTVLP
TAAR1 agonist: human TAAR1 agonism | CHO RD-HGA16 TAAR1, Fluo-8 calcium fluorescence; vehicle wells 0%, saturating PEA agonist 100% | activation, % at 3 µM | 360,000 tested, 0.99% active | AID 624467;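 active means activation above the mean activation of all test compounds in the run plus 3 SD, cut at about 38% in these data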
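test system = CHO RD-HGA16 cells carrying human TAAR1 plus Gα16 | schedule = 17-24 h seeding, 75 min 37 °C dye, 30 min RT | compound dosing = 3 µM single concentration | control set = DMSO and PEA EC100 | replicates = n 1 | signal = Fluo-8 fluorescence, 5 s baseline then 140 s kinetic read | measure = percent activation vs PEA EC100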
GPR7 antag: antagonists of human GPR7 (neuropeptides B/W receptor 1); P48145; GPR7-expressing cells, fluorescence antagonist assay; inhibition, % at 4.4 µM; 290,000 tested, 1.1% active; AID 1861; in the data active means inhibition above about 16%, passing the limit was not always enough;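 further: cells stimulated with the agonist NPW; 0% = agonist with vehicle and 100% = vehicle without agonist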
OX1R antag-2: antagonists of human orexin 1 receptor (OX1R) | 330,000 tested, 1.8% active | inhibition, % at 6.6 µM | OX1R-expressing cells, FRET antagonist read-out | O43613; in the data active means inhibition mostly above about 38%, no sharp cut-off; inactive means mostly below about 40%;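 further: 0% = agonist challenge alone and 100% = reference antagonist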
OX1R Ca confirm: confirmation of human orexin 1 receptor antagonists; 1,100 tested, 38% active; shares compounds with OX1R antag-1; AID 492963; inhibition, % at 5 µM; CHO/OX1R cells, orexin A calcium Fluo-8 fluorescence; in the data active means inhibition above about 29%;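 further: 0% = agonist challenge alone and 100% = reference antagonist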
CHO Ca triplic: counter-screen: parental CHO calcium response change, triplicate; shares compounds with OX1R antag-1; parental CHO-K1, ATP-induced calcium, Fluo-8 fluorescence; 1,100 tested, 9.3% active; AID 492965; inhibition, % at 5.6 µM;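 active means inhibition above a per-plate limit, the mean inhibition of that plate's test compounds plus 3 SD, cut at about 25% in these data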;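 further: 0% = ATP challenge with DMSO and 100% = DMSO without ATP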
OX1R HTRF confirm: OX1R (human) antagonism, HTRF confirmed | AID 492964 | inhibition, % at 6.6 µM | 1,800 tested, 49% active | OX1R-expressing cells, HTRF antagonist assay | shares compounds with OX1R antag-2; in the data active means inhibition above about 55%;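 further: CHO cells expressing OX1R stimulated with orexin A at about EC80; 0% = agonist challenge alone and 100% = reference antagonist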
CHO-K1 HTRF: counter-screen for OX1R antagonists: effect in parental CHO-K1 cells; shares compounds with OX1R antag-2; HTRF counterscreen; inhibition, % at 6.6 µM; 1,800 tested, 48% active; in the data active means inhibition above about 17%;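 further: 0% = agonist challenge with vehicle and 100% = vehicle alone without agonist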
Active calls of the source: *; nt = not tested or not shown.

SMILES	CHO parental Ca	TAAR1 antag	OX1R antag-1	TAAR1 agonist	GPR7 antag	OX1R antag-2	OX1R Ca confirm	CHO Ca triplic	OX1R HTRF confirm	CHO-K1 HTRF
Cc1ccc2nsnc2c1S(=O)(=O)NCCc1c(C)[nH]c2ccc(F)cc12	-6.3	10.9	69.6*	1.5	1.4	78.0*	37.6*	-4.0	62.0*	5.5
COc1ccccc1C(=O)Nc1ccc2nc3n(c(=O)c2c1)CCCC3	-1.3	-5.5	35.5	1.4	-14.2	94.7*	30.6*	-4.2	97.1*	10.6
CCn1c(-c2ccccc2Cl)nn(CC(=O)Nc2cc(Cl)ccc2Cl)c1=S	-5.5	3.8	46.4*	22.9	-9.4	53.8*	7.6	-5.0	49.5	-6.4
O=C(OCc1cc(=O)n2c(n1)sc1ccccc12)c1cccc(O)c1	13.5	16.7	33.7	5.0	-8.9	97.2*	52.0*	-8.7	86.3*	6.4
Cc1ccc(/C=C2/Sc3ccccc3N(CC(=O)NCC3CCCO3)C2=O)cc1 (configuration not stated)	-16.2	nt	55.1*	nt	-10.6	77.5*	58.6*	-3.0	87.7*	7.4
CC(C)=CC(=O)Nc1cccc(S(=O)(=O)NC2=NCCCCC2)c1	-21.2	-11.5	-11.1	7.0	nt	2.5	nt	nt	nt	nt
Oc1ccccc1-c1nc(NCC2CCCO2)c2ccccc2n1 (configuration not stated)	-20.6	36.6	63.2*	5.0	8.9	96.7*	44.2*	-7.4	87.8*	16.5
Cc1cnn2c(C3CC3)ccnc12	2.8	-27.3	22.4	2.6	3.1	10.4	1.8	-6.0	nt	nt
O=C(COC(=O)c1cc(-c2cccc(Br)c2)nc2ccccc12)NCC1CCCO1 (configuration not stated)	-18.4	34.7	44.3*	5.7	-2.1	86.4*	39.8*	-5.0	68.0*	11.6
O=C(N/N=C/c1c[nH]c2ccccc12)c1sc2ccccc2c1Cl	-5.5	15.2	36.4	-0.6	-2.7	89.7*	40.5*	3.6	63.4*	9.4
Cc1ccnc(NC(=O)c2oc3ccccc3c2C)c1	-9.5	-11.8	50.6*	2.5	nt	95.5*	49.0*	-8.9	90.7*	14.9
CC1CC(C)CN(C(=S)SCc2nc(N)nc(Nc3ccccc3)n2)C1 (configuration not stated)	-29.7	-34.2	40.5*	2.6	-5.7	74.7*	47.9*	-13.9	76.9*	3.6
COC(=O)c1cc(C(=O)c2c(C)cc3ccccn23)cc([N+](=O)[O-])c1	-27.6	-3.7	-35.3	-3.7	-8.7	29.6	nt	nt	nt	nt
Nc1[nH]c(C(=O)c2ccc(Br)cc2)c(-c2ccccc2Br)c1C(=O)NCCc1c[nH]c2ccccc12	nt	10.7	nt	3.8	nt	nt	nt	nt	nt	nt
Cc1cc(N/N=C/c2ccc(O)c(C)c2O)nc(-c2ccccc2O)n1	18.1	56.6*	50.7*	12.8	-6.2	63.4*	39.5*	3.8	47.0	17.3*
COc1cccc(-c2cc3nc(-c4ccccc4)cc(N4CCC5(CC4)OCCO5)n3n2)c1	-12.8	32.7	45.9*	-1.5	-8.4	43.2*	17.7	-2.3	52.7	10.2
CCOc1ncccc1C(=O)Nc1ccc(OC)c(S(=O)(=O)N2CCCCC2)c1	-0.6	-18.9	-32.1	3.3	-2.4	12.6	nt	nt	nt	nt
CCc1ccc(-c2cc(C)no2)cc1S(=O)(=O)NCCCN1CCN(c2ccccc2)CC1	5.5	32.0	32.5	2.9	11.1	41.0*	13.3	-6.0	31.2	-1.4
COc1ccc(-c2ccc3c(c2)[C@@H]2C[C@H]4[C@@H](C(=O)N2CC3)[C@H](C)ON4C)cc1	nt	-18.3	nt	3.8	nt	nt	nt	nt	nt	nt
COc1ccc(C(C)NC(=O)C23CC4CC(CC(C4)C2)C3)cc1OC (configuration not stated)	-20.8	-2.5	-26.6	0.4	0.4	13.1	nt	nt	nt	nt
CN(C)CCCN(C(=O)CCOc1ccccc1)c1nc2c(F)cccc2s1	nt	-4.9	nt	3.8	-4.6	nt	nt	nt	nt	nt
O=C(CN(C(=O)c1ccccc1Cl)C1CCCCC1)Nc1ccc(Cl)c([N+](=O)[O-])c1	11.5	17.0	35.9	6.1	14.8	18.4	19.6	6.2	nt	nt
CC(C)(C)NC(=O)COC(=O)c1ccc(NC(=O)CC#N)cc1	1.4	-2.8	26.6	6.8	-23.0	6.2	4.8	-4.5	nt	nt
CN(C)S(=O)(=O)N1CCCC(C(=O)c2ccc(-c3ccccc3)c(F)c2)C1 (configuration not stated)	5.0	11.9	29.7	3.5	-10.9	26.9	-3.1	-3.4	nt	nt
COC(=O)[C@]12CCCCC=C1N(CCC1=CCCCC1)C(=O)[C@H](CC(=O)NCCc1ccccc1OC)C2	nt	39.8	nt	34.1	nt	nt	nt	nt	nt	nt
SMILES	CHO parental Ca	TAAR1 antag	OX1R antag-1	TAAR1 agonist	GPR7 antag	OX1R antag-2	OX1R Ca confirm	CHO Ca triplic	OX1R HTRF confirm	CHO-K1 HTRF
CCOCCCN1CC(C(=O)NCc2ccc3c(c2)OCO3)CC1=O (configuration not stated)	-0.5	4.9	-14.8	0.1	-12.0	-1.6	nt	nt	nt	nt
COc1ccc(CCNC(=O)c2cccc(S(=O)(=O)N3CCCC3)c2)cc1	nt	-13.2	nt	0.7	nt	nt	nt	nt	nt	nt
COc1ccc2oc(C(=O)Nc3nc4ccccc4[nH]3)c(C)c2c1	-5.9	11.7	31.1	5.3	-11.9	53.3*	-1.6	-3.6	28.2	9.1
O=C(Nc1cccc(-c2nc3ccccc3[nH]2)c1)c1ccco1	-15.4	28.8	24.0	11.0	13.9	72.7*	9.5	-4.8	49.5	8.5
O=[n+]1c2c(n([O-])c3ccccc31)CCC2	8.6	nt	-1.4	nt	-3.6	28.1	nt	nt	nt	nt
Cc1ccc2sc3ccc(NC(=O)c4ccccc4Cl)cc3c(=O)c2c1	-16.8	17.7	36.8	5.2	-3.2	71.2*	20.7	4.5	72.1*	18.2*
COc1ccc2c(Cl)c(C(=O)N/N=C/c3c(C)[nH]c4ccccc34)sc2c1	2.9	25.1	40.8*	0.2	-0.6	65.3*	63.2*	0.6	93.0*	9.1
Cc1cc(SCC(=O)c2ccc3c(c2)OCO3)nc2ccccc12	-20.8	-3.5	36.3	6.3	7.0	59.0*	11.2	-8.8	87.0*	-1.9
NNC(=O)c1nc[nH]c1C(=O)Nc1ccccc1	-20.9	-15.6	25.4	2.6	-17.8	51.5*	8.2	17.2	22.6	3.4
